Experimental data from PubChem BioAssay AID504338 (NMMLSC, 2011).
The source made the active and inactive calls.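 Rule for the calls: active = GFP response vs DMSO above 150% with enough events counted; inconclusive = fewer than 70 events counted for a yeast strain; inactive = the rest.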

experiment: yeast TOR reporter LAP4-GFP retest – cell-based, third cherry pick, flow cytometry, confirmation (AID 504338);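 note: ratio to plate DMSO wells so 100% equals DMSO level rather than 0%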; conditions: S. cerevisiae LAP4-GFP strain, 3 h, at 10 µM, stronger effect = higher value
Summary of the method: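 System: Saccharomyces cerevisiae strain expressing LAP4-GFP fusion protein. Quantity: cells at 0.2 OD600. Medium: synthetic complete medium. Read-out basis: median GFP fluorescence as percent of plate DMSO-well average. Signal: high-throughput flow cytometry of GFP, single-cell scatter gate. Schedule: 3 h treatment, 30 °C. Dosing: single compound dose, 10 µM final.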

GFP response vs DMSO, inactive:
CN1CCN(C(=O)c2cc(COc3ccc(F)cc3Cl)on2)CC1c1ccccc1 (centres undefined) 103%
COc1ccc(OC)c(N/C(C)=C/C(=O)c2ccccc2)c1 103%
COC(=O)c1cc(=O)c2cccc(OC)c2[nH]1 101%
Cn1c(NCCO)nc2c(c1=O)C1(CCCCC1)Cc1ccccc1-2 104%
CCN(CC)C(=O)Oc1cc(=O)n(C)c2ccccc12 101%
O=C(O)CCCCCNc1ncnc2ccc(Br)cc12 104%
COc1ccccc1-c1cc(C(F)(F)F)nc(S(=O)(=O)CCCC(=O)O)n1 112%
OCCN1CCN(c2ncnc3ccc(Br)cc23)CC1 104%
Nn1cnc2c(c1=O)C1(CCCCC1)Cc1ccccc1-2 97.2%
NC(=O)c1ccnc2c(O)cccc12 101%
COc1ccc(NC(=O)ON=C2c3ccccc3-c3ccccc32)cc1 104%
C=CCNc1ncnc2ccc(Br)cc12 106%
O=C(O)c1ccccc1-c1ccccc1C(=O)Nc1ccc(-c2nc3cc(Cl)ccc3o2)cc1 104%
COc1ccc(OC)c2c(=O)cc(C(=O)O)[nH]c12 104%
COc1cccc(N/C=C/C(=O)c2ccc(C)cc2)c1 115%
COc1cc(OC)cc(C(=O)Nc2ccc(-c3nc4ccccc4o3)cc2)c1 106%
COc1ccc(N/C=C/C(=O)c2ccc(Cl)cc2)cc1 110%
Cc1cc(C)c(NC(=O)CC(=O)c2ccccc2)c(Cl)c1 100%
Cc1ccc(Nc2cc(=O)[nH]c(=O)[nH]2)cc1Cl 103%
O=C(N/N=C/c1ccccc1F)c1cccc2ccccc12 104%
C=CCNc1nc(N)c([N+](=O)[O-])c(Nc2ccccc2OC)n1 100%
Cc1ccc(C)c(Nc2ncnc(N)c2[N+](=O)[O-])c1 107%
O=C(Nc1ccccc1Cl)ON=C1c2ccccc2-c2ccccc21 108%
Cc1ccc2c(Cl)cc(Cl)c(OCC(=O)O)c2n1 100%
CC1=CN2C(=N)/C(=C/c3ccc(C)o3)C(=O)N=C2S1 104%
CCCCC(=O)NCCc1cc2c(OC)ccc(OC)c2[nH]c1=O 108%
OCc1ccnc2c(O)cccc12 101%
CC(=O)C(Cl)C(=O)Nc1ccccc1 (centres undefined) 124%
COc1ccccc1Nc1nc(NCCCN(C)C)nc(N)c1[N+](=O)[O-] 103%
Cc1nc(Nc2ccc(Cl)cc2)c(C#N)c(=O)[nH]1 107%
COc1cccc(N/C=C/C(=O)c2ccc(Cl)cc2)c1 111%
Oc1ccc(F)c2cccnc12 106%
CCCC(=O)Nn1cnc2c(c1=O)C1(CCCC1)Cc1ccccc1-2 103%
O=C(O)c1ccc2cccnc2c1O 106%
CNc1nc(N)c([N+](=O)[O-])c(Nc2ccccc2OC)n1 111%
O=C(Nc1ccc(-c2nc3ccccc3o2)cc1)c1cccnc1 117%
O=C(N/N=C/c1ccccc1O)c1cccc2ccccc12 110%
C[n+]1cccc2c(Br)ccc([O-])c21 104%
Nc1c(O)ccc2c1C(=O)c1ccccc1C2=O 101%
